Assay outcomes as filed in PubChem.
This is a sample that favours compounds with a hit; in the whole collection about 3.2% have one here.
DAX1 inh-1 – NR0B1 (DAX1) inhibition. inhibition, % at 6.75 µM. actives 0.99% (n = 340,000). P51843. HEK293 Gal4-DAX1 luciferase reporter, luminescence;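 active = inhibition above the mean over all tested compounds plus 3 SD, cut at about 4.2% in these data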;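 note: inhibition shows as a rise in luminescence from relieved DAX1 repression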
JMJD2C inh – blocks human GASC-1 demethylase activity; Q9H3R0; GST-JMJD2C(1-420) H3K9me3 demethylation, DELFIA europium; inhibition, % at 2.35 µM; actives 0.069% (n = 330,000); AID 2099;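 active = more than half of a compound's replicate wells show inhibition beyond 50%, single wells judged on their own value; inconclusive = some, but no more than half, of replicates pass 50% inhibition; inactive = no replicate passes 50% inhibition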;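 note: signal counts dimethyl H3K9 product captured on neutravidin plate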
Target sequence (Q9H3R0 1-420 limits assumed): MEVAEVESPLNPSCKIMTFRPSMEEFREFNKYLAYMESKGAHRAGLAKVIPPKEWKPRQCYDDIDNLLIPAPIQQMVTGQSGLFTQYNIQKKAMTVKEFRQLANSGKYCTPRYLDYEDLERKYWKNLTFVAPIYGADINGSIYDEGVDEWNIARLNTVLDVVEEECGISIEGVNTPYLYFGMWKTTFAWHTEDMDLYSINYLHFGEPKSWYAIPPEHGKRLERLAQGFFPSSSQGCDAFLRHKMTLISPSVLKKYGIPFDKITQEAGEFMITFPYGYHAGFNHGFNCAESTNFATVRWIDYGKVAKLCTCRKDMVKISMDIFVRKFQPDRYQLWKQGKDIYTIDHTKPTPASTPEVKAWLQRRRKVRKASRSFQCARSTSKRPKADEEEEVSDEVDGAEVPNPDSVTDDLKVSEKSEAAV
DAX1 inh-2 – DAX1 (NR0B1) inhibition, primary screen. HEK293T StAR-luciferase reporter, SF-1/DAX-1 repression relief. inhibition, % at 6.8 µM. actives 1.1% (n = 370,000). AID 652010;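 active = inhibition above the mean over all tested compounds plus 3 SD, cut at about 3.6% in these data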;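 note: higher inhibition means more luminescence from relief of DAX-1 repression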
NR2E3 ag-1 – agonists of human NR2E3 nuclear receptor | Q9Y5X4 | actives 0.35% (n = 360,000) | inhibition of corepressor binding, % at 3.98 µM | AID 602229 | CHO-S Gal4-NCOR/VP16-NR2E3 two-hybrid, luciferase;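 active = inhibition above the mean of all tested compounds plus 3 SD, cut at about 70% in these data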;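 note: higher means lower luciferase signal from less NR2E3 corepressor binding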
SMARCA2 act – SMARCA2 function activation, primary screen. actives 1% (n = 370,000). activation, % at 9.1 µM. AID 652017. MG213 cells, MMTV-luciferase reporter, dexamethasone, overnight; in the data active = activation above about 7.8%
NR2E3 ag-2 – NR2E3 (human) agonism. GST-NR2E3/biotin-RetCOR TR-FRET, 1536-well. inhibition of corepressor binding, % at 4.78 µM. actives 0.12% (n = 320,000). AID 2300;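 active = percent inhibition above the cutoff of mean plus 3 SD of all tested compounds, set per screening campaign, cut at about 20% in these data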
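Material: NR2E3–RetCOR corepressor complex | Quantity: 1.35 nM GST-tagged NR2E3 final | Schedule: 5 h at 4 °C | Replication: Singlicate compound wells | Reagent: RetCOR corepressor, biotinylated, 7 nM | Controls: Biotin wells as high control, 0.6% DMSO wells as low control | Signal: TR-FRET, Eu(K)-anti-GST donor, streptavidin-D2 acceptor, ex 340, em 617/671 nm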
Large screens that a line does not name were inactive.

C=CCn1c(O)c(C(C)=NCc2ccco2)c(=O)[nH]c1=O	none
O=C1NC(=O)N(Cc2ccccc2)C(=O)/C1=C/C=C/c1ccco1	JMJD2C inh 57.6
O=c1[nH]c(=O)n(-c2ccc(Br)cc2)c(O)c1C=NCCN1CCCCC1	DAX1 inh-1 6.4
CN1C2(C)c3ccccc3C1(c1ccccc1)c1ccccc12	none (no result: DAX1 inh-1, JMJD2C inh, NR2E3 ag-1, NR2E3 ag-2)
O=C(O)[C@H]1NC[C@H]2C[C@H]21	DAX1 inh-1 4.8
CCOc1ccc(C(C)=O)cc1Cn1ccsc1=N	none (no result: NR2E3 ag-2)
C[C@]12CC(=O)CC1CCC1C2CC[C@@]2(C)C1CC[C@@H]2O (stereo partly specified)	none
COCCN1C(=O)NC(=O)/C(=C\c2ccc(F)cc2)C1=O	none
COCCNC(=O)CN1C(=O)CN=C(c2ccccc2)c2ccccc21	DAX1 inh-1 4.5
O=C1NC(=S)N(c2ccc(Br)cc2)C(=O)/C1=C/N1CCN(C(=O)c2ccco2)CC1	DAX1 inh-1 4.7
O=C(CSc1ccccc1)N1CCC2(CC1)OCCO2	DAX1 inh-2 3.9
CCSC(=O)N1CCCCCC1	SMARCA2 act 7.8
CC(=O)O[C@@]12CO[C@@H]1C[C@H](O)[C@@]1(C)C(=O)[C@H](O)C3=C(C)[C@@H](O)C[C@@](O)([C@@H](OC(=O)c4ccccc4)C12)C3(C)C (stereo partly specified)	DAX1 inh-1 4.3
NC(Cc1ccccc1)[P+](=O)O (stereo unspecified)	none (no result: DAX1 inh-1, JMJD2C inh, NR2E3 ag-1, NR2E3 ag-2)
OCC1CO1 (stereo unspecified)	none
O=C(Nc1nc(-c2ccccc2)c(-c2ccccc2)s1)c1ccc(S(=O)(=O)N(CCCl)CCCl)cc1	none
COc1ccc2c3c([nH]c2c1)[C@H](C=C(C)C)N1C(=O)[C@@H]2CCCN2C(=O)[C@@H]1C3	none (no result: DAX1 inh-1, JMJD2C inh, NR2E3 ag-1, NR2E3 ag-2)
Cn1cccc1/C=C1/C(=O)NC(=O)N(C(C)(C)C)C1=O	DAX1 inh-1 4.8
CC(C)COC(=O)c1ccccc1C(=O)OCC(C)C	JMJD2C inh inconclusive
CCOP(=O)(OCC)OCC	none
c1ccc2c(c1)-c1cccc3cccc-2c13	DAX1 inh-1 5.3 (no result: JMJD2C inh)
Nc1c(Br)cc2c3c(cccc13)-c1ccccc1-2	none (no result: DAX1 inh-1, JMJD2C inh, NR2E3 ag-1, NR2E3 ag-2)
Cc1cc(N2CCNC[C@@H]2C)ccc1N1CC[C@@H](O)C1	none (no result: DAX1 inh-1, JMJD2C inh, NR2E3 ag-1, NR2E3 ag-2)
O=C(N1CCCCCC1)N1CC1	none (no result: JMJD2C inh, NR2E3 ag-2)
CCOc1cc(/C=C2\C(=O)NC(=O)N(C)C2=O)cc([N+](=O)[O-])c1O	DAX1 inh-1 12.9
CCN(CC)c1ccc(/C=C2\C(=O)NC(=S)N(C)C2=O)o1	DAX1 inh-1 7.5
N#CC1c2ccccc2-n2nncc2CN1C(=O)c1cccnc1 (stereo unspecified)	none (no result: DAX1 inh-1, JMJD2C inh, NR2E3 ag-1, NR2E3 ag-2)
CCOC(=O)[C@]12Cc3cc(OC)ccc3[C@H]1N(C1CCCCC1)C(=O)c1cc(OC)ccc12	none (no result: DAX1 inh-1, JMJD2C inh, NR2E3 ag-2)
COc1ccc(-c2nn(CCC#N)cc2C(=O)Nc2ccccc2Br)cc1[N+](=O)[O-]	DAX1 inh-1 4.9
c1ccc2c3c(ccc2c1)OCC1CONC31 (stereo unspecified)	JMJD2C inh 82.3 (no result: DAX1 inh-1, NR2E3 ag-1)
COc1cc(O)c2c(c1)/C=C/C[C@H](O)[C@H](O)[C@@H](O)/C=C/C[C@H](C)OC2=O	none (no result: DAX1 inh-1, JMJD2C inh, NR2E3 ag-1, NR2E3 ag-2)
CN(C)c1ccc(/C=C2\C(=O)NC(=O)N(CCc3ccc(F)cc3)C2=O)cc1	DAX1 inh-1 5.5
COc1ccc(CC(=O)N2CCN(C)CC2)cc1	none
C=CCc1ccc(OC)cc1	DAX1 inh-1 4.5
CC[C@H](C(N)=O)N1CCCC1=O	none (no result: DAX1 inh-1, JMJD2C inh, NR2E3 ag-1, NR2E3 ag-2)
Cc1cc(O)c2c(c1)C(=O)C13C(=C2O)C(=O)[C@H]2[C@@H](O)[C@@H]1[C@H]1[C@H](O)[C@@H]3C(=O)C3=C(O)c4c(O)cc(C)cc4C(=O)C312 (stereo partly specified)	NR2E3 ag-1 101.6 (no result: DAX1 inh-2, SMARCA2 act)
O=C(CN1C(=O)[C@@H](Cc2c[nH]c3ccccc23)N=C(c2ccccc2)c2ccccc21)NC1CCCCC1	none (no result: DAX1 inh-1, JMJD2C inh, NR2E3 ag-1, NR2E3 ag-2)
C[CH2][Hg][S]c1ccccc1C(=O)O	NR2E3 ag-1 93.4 (no result: JMJD2C inh)
C=CCn1c(O)c(C(CC)=NCc2ccco2)c(=O)[nH]c1=O	DAX1 inh-1 4.9, JMJD2C inh inconclusive
Cc1ccc2nc(-c3ccc(CN4CCC(n5nnc6ccccc65)CC4)cc3)c(-c3ccccc3)nc2c1	none (no result: DAX1 inh-1, JMJD2C inh, NR2E3 ag-1, NR2E3 ag-2)
